In PubChem BioAssay AID720717 (ICCB-Longwood Screening Facility, Harvard Medical School, 2013) one finds z-score data, which are given here for 40 molecules.

Where “and” joins values, the source holds several entries; their conditions need not be identical. Equal values may be shown once. About 150 (0.29%) of roughly 51,000 compounds were called active. Many of the other results were omitted from the sample, so actives are more common in it than they were. A number with no mark means an inactive call.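 Rule for the calls: active = both repeat wells score below -2 in polarization z-score versus plate sample wells, excluding overly bright wells; inactive = the rest.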

The test concerns LANA (ORF73) N-terminal peptide binding to nucleosomes, Human herpesvirus 8. Nature of the test: LANA N-terminal peptide–nucleosome interaction blockers – biochemical, fluorescence polarization, FITC-LANA1-23, chicken nucleosomes, primary screen (AID 720717). As to conditions: FITC-LANA1-23 / chicken nucleosome fluorescence polarization; active compounds read low. Summed up: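 System – purified chicken nucleosomes with FITC-labelled LANA N-terminal peptide (1-23) · Amount – 240 nM purified chicken nucleosomes (480 nM peptide binding sites), final · Also added – 50 nM FITC-LANA1-23 probe · Medium – TEN-BT buffer, pH 7.5 · Incubation – compound with peptide–nucleosome mix 10–45 min at room temperature · Detection – fluorescence polarization, ex 480 nm, em 535 nm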
For orientation: In fluorescence polarisation assays a small probe gives low polarisation when free and higher when bound to something large.
With `CN(C)c1ccc(C(=S)N2CCN(c3cccc(Cl)c3)CC2)cc1`, the z-score was 0.446. Next, `Cc1cc(C)n(C(C)CC(=O)Nc2ccc(CN3CCC(C)CC3)cc2)n1` (stereo not given): -0.62. For `Cc1ccc(C(=O)Nc2nc3ccc(S(N)(=O)=O)cc3s2)cc1C` the value was -0.589; for `Cc1cc(OCCN2CCOCC2)nc(N2CCOCC2)n1`, 0.348; for `O=C(O)/C=C\C(=O)NCc1ccc2c(c1)OCO2`, 0.273.

On to `COc1cccc(N2C(=O)C=CC2=O)c1`, for which the z-score is 0.499. Take `N#CCn1cc(C(=O)C(F)(F)F)c2ccccc21`: the z-score is 0.359.

With `Nc1no[n+]([O-])c1C(=O)NCCO`, the z-score was 0.91.

With `Cc1occc1-c1nnc2n1N=C(c1ccc(-c3cc(Cl)ccc3Cl)o1)CS2`, the z-score was -0.0445. With `Cc1ccc(-c2nc3ccccc3[nH]2)cc1NC(=O)C(C)C`, the z-score was -0.762. Regarding `CN1C(=O)/C(=C/C=C2\SCCN2C)OC1=S`, the z-score was -2.92 (active). Consider `Cc1ccccc1-c1n[nH]n2c1nc(=O)c1cc(Cl)ccc12`, for which the z-score was 0.639. For `COc1cccc(/C=N/NC(=O)c2cccc(C)c2)c1O`, the z-score was -0.518. Next, `CC(=O)N1CCC(N(c2ccc3c(c2)OCO3)S(=O)(=O)c2ccccc2)CC1`: 0.764; `O=C1NC(c2ccccc2)=NC1(Nc1ccccn1)C(F)(F)F` (stereo not given): 0.245. On to `C=CCNc1nc(N)sc1C#N`, for which the z-score is 0.79. For `Cc1cc(C)c2nc(C(F)(F)F)nc(NCc3ccc4c(c3)OCO4)c2c1` the value was 2.86. For `Clc1cccc(Nc2nc3ccccc3c3nncn23)c1` the value was -0.519; for `CCCN(CCC)C(=O)Cn1ncn2c(cc3ccccc32)c1=O`, 0.518.

For `Cc1sc(-c2cccs2)nc1O`, the z-score was -0.538.

Take `Cc1cccc(-c2cc(C(=O)N3CCN(C(=O)c4ccco4)CC3)c3ccc(Cl)c(C)c3n2)c1`: the z-score was 0.0795. Next, `COc1ccc(CCN(C)C2CCNCC2)cc1OC`: -0.052. Next, `CC(=O)Oc1cc(-c2ccccc2)nn1C`: 0.038.

Take `Cc1ccccc1NC(=O)N1CC(C)CC(C)C1` (stereo not given): the z-score is -0.339. Take `Cc1c(NC(=O)c2ccc3c(c2)C(=O)N(C)C3=O)cccc1C(=O)O`: the z-score is -0.278. With `CC(=O)Nc1ccc(NCC(O)Cn2ccc3ccccc32)cc1` (stereo not given), the z-score was 1.77. For `CC1CCC(NC(=O)CCCn2ncn3c(cc4occc43)c2=O)CC1` (stereo not given) the value was 0.64; for `CCCCSC1=NC(=O)CC(=O)N1`, -1.46.

As for `CC[N+](C)(CC)CCC[n+]1c(-c2ccccc2)c2cc(N)ccc2c2ccc(N)cc21`, the z-score is -3.89 (active) and -3.44 (active).

For `CCc1ccc(N2COc3ccc4c(CC)cc(=O)oc4c3C2)cc1`, the z-score was 0.115. Next, `O=c1c(-c2cc3ccccc3o2)[n+]([O-])c2ccccc2n1O`: -2.61 (active); `COc1ccc(C2C3=C(CCCC3=O)N(CC(=O)O)C3=C2C(=O)CCC3)cc1`: 1.54.

Take `CCCCc1ccc(NC(=O)CC)c(C)c1`: the z-score was 1.52. Consider `Cc1cc(C)nc(-n2nc(C)c3c2N(C)C(=O)CC3c2ccccc2Cl)n1` (stereo not given), for which the z-score is 0.097. For `O=C1Nc2ccccc2N(c2ccccc2)N1` the value was -3.48 (active); for `CC(CC(=O)NN)C1(O)CCCCC1` (stereo not given), 0.05. For the molecule `CCN(CC)C(=O)Cc1c(C(=O)O)[nH]c2ccc(Cl)cc12`, the z-score was 0.22. As for `CCN1C(=O)C2C(c3cccs3)NC(C)(C(=O)OC)C2C1=O` (stereo not given), the z-score is -0.124. Next, `CN(C(=O)CSc1nc(N)cc(=O)[nH]1)c1ccccc1`: -0.19; `C=CCOC(=O)c1cc(-c2ccc(/C=C3/NC(=S)NC3=O)o2)ccc1Cl`: 0.594.
